Molecules are shown by their SMILES. Active and inactive are the calls of the source.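 Rule for the calls, unless noted: active = viability at or below 10% of carrier control in both of two separate runs; inconclusive = viability at or below 10% in only one of the two runs; inactive = the rest.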

Assay [1] can be described thus: Her2 expression decrease, cell viability multiplex – SKBR3 breast tumor cells, AlphaScreen, ATP viability, primary screen (AID 461;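 active = Her2 level under about 52% in both replicate screens, with viability over 70% of control, limit read from the data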;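 for Her2 level: lower value means less Her2 protein in the cells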;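 for viability: percent of carrier control wells set as 100% viability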). Conditions: SKBR3 Her2 protein level, 18-24 h, measured here: SKBR3 viability, ATP luminescence, at 10 µM. (In Alpha technology, singlet oxygen from a donor bead excites a nearby acceptor bead.)
The target in assay [2] is Receptor tyrosine-protein kinase erbB-2 (Homo sapiens) (UniProt P04626). Described as above. Conditions: 18-24 h, at 10 µM, stronger effect = lower value.
Assay [3] in a line: reduced viability of SK-BR-3 breast cancer cells – cell-based, 24 h, human, pilot screen (AID 572).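 Note: compound exposure lasted between 18 and 24 h rather than exactly 24 h; 100% = carrier-treated control wells.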 Conditions: SK-BR-3 viability, CellTiter-Glo luminescence, at 10 µM, stronger effect = lower value. (In general: In ATP-based viability assays light output follows the ATP content of the culture.)
The nature of assay [4]: HUVEC growth inhibition – cell-based, human, primary screen (AID 575;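 active = viability at or below 30% in both replicate assays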;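 note: 100% = median of untreated cell wells with 0.1% DMSO on each plate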). Conditions: HUVEC proliferation, CellTiter-Glo luminescence, 72 h; at 10 µM; stronger effect = lower value. In short, it runs like this: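 Test system: HUVEC primary cells. Quantity: 1250 endothelial cells in each well. Dosing: single-point 10 µM, DMSO 0.1% final. Incubation: 72 h treatment at 37 °C. Measured by: CTG luminescence. Control set: DMSO cell controls and MePR drug controls. Plate: collagen-coated 384-well format.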

A short description of assay [5]: H69AR cell proliferation blockers – human, duplicate replicates, primary screen (AID 580;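 active = viability at or under a set limit in both replicates, limit being median viability minus 3 SD, cut at about 48% in these data, passing the limit was not always enough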;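 note: 100% = mean luminescence of untreated wells and 0% = no signal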). Conditions: H69AR lung tumor cells viability, ATP luminescence, 72 h; at 10 µM; stronger effect = lower value.
A short description of assay [6]: MRP1 drug-resistance reversers in H69AR cells – cell-based, doxorubicin co-treatment, pilot screen (AID 601;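 active = viability loss from added drug above about 55%, and viability with drug at most 40%, in both replicates, limit read from the data, passing the limit was not always enough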). The following applies: CellTiter-Glo, 72 h, at 10 µM; for differential viability (reversal): stronger effect = higher value.
Assay [7] in a line: yeast transport mutant growth inhibition pilot in 384-well plates, post-Golgi transport modulator project (AID 636; in the data active = inhibition above about 31%). The following applies: absorbance 615 nm, about 18 h, stronger effect = higher value.
Assay [8] is described as follows: growth suppression of yeast trafficking mutant, preliminary HTS, modulators of trafficking downstream of Golgi apparatus project, 1536-format plate, OD 615 nm (AID 637; in the data active = inhibition above about 30%). The following applies: yeast transport mutant growth, absorbance 615 nm, 18 h; stronger effect = higher value.
Setting [9] is: H69AR cells + 2 uM doxorubicin, measured here: viability with 2 uM doxorubicin, stronger effect = lower value.
Setting [10] is: H69AR cells, compound alone cytotoxicity.

Chain of Receptor tyrosine-protein kinase erbB-2 (Homo sapiens) (P04626 whole entry, looked up): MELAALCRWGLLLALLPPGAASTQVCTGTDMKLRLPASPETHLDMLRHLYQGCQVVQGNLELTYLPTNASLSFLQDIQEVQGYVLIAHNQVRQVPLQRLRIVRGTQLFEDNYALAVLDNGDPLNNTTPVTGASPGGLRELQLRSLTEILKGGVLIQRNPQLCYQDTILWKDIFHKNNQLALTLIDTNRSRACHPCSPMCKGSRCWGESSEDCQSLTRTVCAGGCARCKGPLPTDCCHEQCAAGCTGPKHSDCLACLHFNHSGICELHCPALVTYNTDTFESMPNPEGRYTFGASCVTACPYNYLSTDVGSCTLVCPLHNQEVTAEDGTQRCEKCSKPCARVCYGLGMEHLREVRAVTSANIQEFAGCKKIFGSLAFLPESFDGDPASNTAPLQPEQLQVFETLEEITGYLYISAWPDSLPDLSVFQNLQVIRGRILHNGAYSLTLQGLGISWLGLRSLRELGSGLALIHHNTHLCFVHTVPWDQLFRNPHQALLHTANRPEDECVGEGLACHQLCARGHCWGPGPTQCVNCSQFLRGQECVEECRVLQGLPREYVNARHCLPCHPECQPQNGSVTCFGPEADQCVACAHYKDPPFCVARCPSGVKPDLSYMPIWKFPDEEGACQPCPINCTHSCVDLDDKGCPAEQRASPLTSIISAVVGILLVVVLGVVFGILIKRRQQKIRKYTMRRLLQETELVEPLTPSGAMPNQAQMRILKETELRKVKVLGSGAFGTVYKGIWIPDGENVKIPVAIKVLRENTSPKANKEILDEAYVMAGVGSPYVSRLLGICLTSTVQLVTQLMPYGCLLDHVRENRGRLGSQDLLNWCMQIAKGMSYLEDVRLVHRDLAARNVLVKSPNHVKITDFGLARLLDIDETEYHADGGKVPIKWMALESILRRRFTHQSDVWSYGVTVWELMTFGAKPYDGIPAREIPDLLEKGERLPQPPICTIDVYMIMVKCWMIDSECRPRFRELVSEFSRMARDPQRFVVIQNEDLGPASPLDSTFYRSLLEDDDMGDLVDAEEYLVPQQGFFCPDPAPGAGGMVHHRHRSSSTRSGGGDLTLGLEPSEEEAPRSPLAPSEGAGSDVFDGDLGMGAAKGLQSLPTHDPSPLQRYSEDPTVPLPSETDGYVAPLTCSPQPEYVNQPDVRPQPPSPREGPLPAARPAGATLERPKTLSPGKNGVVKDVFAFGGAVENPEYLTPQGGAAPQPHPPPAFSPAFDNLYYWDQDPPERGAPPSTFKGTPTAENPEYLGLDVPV

For `O=C(N1CCCCCC1)N1CCN(S(=O)(=O)N2CCCCC2)CC1`, the viability in assay [1] is 101%; in assay [3], 101% (inactive); in assay [4] it was 99.5% (inactive); in assay [5], 94% (inactive); in assay [6] (setting [9]), 99.7%; in assay [6] (setting [10]) it was 94%. For the same compound, the Her2 level in assay [2] was 91.5% (inactive). In assay [6] (H69AR cells + 2 uM doxorubicin), the differential viability (reversal) is -5.71% (inactive). Also, the inhibition in assay [7] is -2.76% (inactive); in assay [8], -2.26% (inactive).

For `CCN1CCN(c2ncnc3c2oc2nc(C)c4c(c23)CC(C)(C)OC4)CC1`, the viability in assay [1] was 91.5%; in assay [3] it was 91.5% (inactive); in assay [4] it was 98.3% (inactive); in assay [5], 97% (inactive); in assay [6] (setting [9]), 98.1%; in assay [6] (setting [10]) it was 97%. Also, in assay [2], the Her2 level was 122% (inactive). The differential viability (reversal) in assay [6] (H69AR cells + 2 uM doxorubicin) was -1.16% (inactive). Moreover, the inhibition in assay [7] was -0.78% (inactive); in assay [8] it was -3.17% (inactive).

Consider `O=C(C1CCCN(S(=O)(=O)c2cccnc2)C1)N1CCN(c2ccccn2)CC1` (stereo not given), for which the viability in assay [1] was 93.5%; in assay [3] it was 93.5% (inactive); in assay [4] it was 103% (inactive); in assay [5], 98.7% (inactive); in assay [6] (setting [9]) it was 90.3%; in assay [6] (setting [10]), 98.7%. For the same compound, the Her2 level in assay [2] is 122% (inactive). Moreover, the differential viability (reversal) in assay [6] (H69AR cells + 2 uM doxorubicin) was 8.35% (inactive). Also, the inhibition in assay [7] is 0% (inactive); in assay [8] it was -4% (inactive).

Consider `Cc1ccccc1-n1c(=O)cc(N2CCN(C(=O)c3ccco3)CC2)[nH]c1=O`, for which the viability in assay [1] is 86%; in assay [3], 86% (inactive); in assay [4] it was 100% (inactive); in assay [5], 98.3% (inactive); in assay [6] (setting [9]), 88.5%; in assay [6] (setting [10]) it was 98.3%. For the same compound, the Her2 level in assay [2] was 100% (inactive). For the same compound, the differential viability (reversal) in assay [6] (H69AR cells + 2 uM doxorubicin) is 9.79% (inactive). The inhibition in assay [7] is 0.77% (inactive); in assay [8], 0.17% (inactive).

Regarding `O=C1C(Cl)=C(N2CCCCC2)C(=O)N1c1ccccc1Cl`, the viability in assay [1] is 106%; in assay [3] it was 106% (inactive); in assay [4], 89.7% (inactive); in assay [5] it was 81.8% (inactive); in assay [6] (setting [9]), 80.4%; in assay [6] (setting [10]), 81.8%. Further, the Her2 level in assay [2] was 79.5% (inactive). For the same compound, the differential viability (reversal) in assay [6] (H69AR cells + 2 uM doxorubicin) was 1.39% (inactive). The inhibition was -2.6% (inactive) in assay [7] and 2.95% (inactive) in assay [8].

As for `CCOC(=O)C1CCCN(c2c(N3CCN(c4ccccn4)CC3)c(=O)c2=O)C1` (stereo not given), the viability was 86.5% in assay [1]; 86.5% (inactive) in assay [3]; 86.7% (inactive) in assay [4]; 102% (inactive) in assay [5]; 86.5% in assay [6] (setting [9]); 102% in assay [6] (setting [10]). Also, the Her2 level in assay [2] was 104% (inactive). For the same compound, in assay [6] (H69AR cells + 2 uM doxorubicin), the differential viability (reversal) is 15% (inactive). The values for the inhibition in assay [7] and in assay [8] were 0% (inactive) and -2.46% (inactive), respectively.

As for `CCCc1c(O)nc(SCC(=O)NCCc2ccc(OC)c(OC)c2)[nH]c1=O`, the viability in assay [1] was 95%; in assay [3], 95% (inactive); in assay [4], 84.6% (inactive); in assay [5] it was 104% (inactive); in assay [6] (setting [9]) it was 104%; in assay [6] (setting [10]), 104%. The Her2 level in assay [2] is 93.5% (inactive). Besides, the differential viability (reversal) in assay [6] (H69AR cells + 2 uM doxorubicin) is -0.29% (inactive). Also, the inhibition in assay [7] was -4.53% (inactive); in assay [8], -2.26% (inactive).

In the case of `Cc1cccc(N2CCN(S(=O)(=O)c3ccc4c(c3)CCC(=O)N4)CC2C)c1` (stereo not given), the viability is 110% in assay [1]; 110% (inactive) in assay [3]; 84.7% (inactive) in assay [4]; 73.6% (inactive) in assay [5]; 83.9% in assay [6] (setting [9]); 73.6% in assay [6] (setting [10]). For the same compound, the Her2 level in assay [2] was 95% (inactive). Also, the differential viability (reversal) in assay [6] (H69AR cells + 2 uM doxorubicin) was -10.3% (inactive). Further, the inhibition in assay [7] is -5.13% (inactive); in assay [8], -2.18% (inactive).

`Cc1cc2c(nn1)CCC/C2=N\O`: the viability in assay [1] was 104%; in assay [3] it was 104% (inactive); in assay [4] it was 123% (inactive); in assay [5] it was 95.6% (inactive); in assay [6] (setting [9]) it was 91.8%; in assay [6] (setting [10]), 95.6%. Also, the Her2 level in assay [2] is 99% (inactive). In addition, the differential viability (reversal) in assay [6] (H69AR cells + 2 uM doxorubicin) is 3.77% (inactive). The inhibition in assay [7] was -4.47% (inactive); in assay [8], 6.72% (inactive).

`CC(NC(=O)CSc1n[nH]c(=O)n1C1CC1)C12CC3CC(CC(C3)C1)C2` (stereo not given): the viability in assay [1] is 91.5%; in assay [3], 91.5% (inactive); in assay [4], 91.6% (inactive); in assay [5], 99.8% (inactive); in assay [6] (setting [9]), 93.6%; in assay [6] (setting [10]) it was 99.8%. Also, the Her2 level in assay [2] is 106% (inactive). In addition, the differential viability (reversal) in assay [6] (H69AR cells + 2 uM doxorubicin) is 6.17% (inactive). Also, the inhibition in assay [7] was -4% (inactive); in assay [8] it was -5.41% (inactive).

Take `COc1ccc(C(=O)NCCSc2ccccn2)cc1`: the viability in assay [1] is 97%; in assay [3] it was 97% (inactive); in assay [4], 102% (inactive); in assay [5], 96% (inactive); in assay [6] (setting [9]) it was 78.6%; in assay [6] (setting [10]), 96%. Also, the Her2 level in assay [2] is 108% (inactive). Besides, the differential viability (reversal) in assay [6] (H69AR cells + 2 uM doxorubicin) is 17.4% (inactive). Also, the inhibition was -7.07% (inactive) in assay [7] and 0.32% (inactive) in assay [8].

Regarding `CC(C)CNC(=O)c1c(N)n(/N=C/c2ccccn2)c2nc3ccccc3nc12`, the viability in assay [1] was 88.5%; in assay [3] it was 88.5% (inactive); in assay [4] it was 80.4% (inactive); in assay [5] it was 83.9% (inactive); in assay [6] (setting [9]), 81%; in assay [6] (setting [10]), 83.9%. In assay [2], the Her2 level is 92.5% (inactive). The differential viability (reversal) in assay [6] (H69AR cells + 2 uM doxorubicin) is 2.92% (inactive). In addition, the inhibition was -4.67% (inactive) in assay [7] and -1.48% (inactive) in assay [8].

For the compound `CCCN1C2CCCC1CC(NC(=O)Nc1cccc(C(C)=O)c1)C2` (stereo not given), the viability in assay [1] is 105%; in assay [3] it was 105% (inactive); in assay [4], 94.8% (inactive); in assay [5] it was 94.3% (inactive); in assay [6] (setting [9]), 96.5%; in assay [6] (setting [10]) it was 94.3%. Also, the Her2 level in assay [2] is 77% (inactive). In addition, in assay [6] (H69AR cells + 2 uM doxorubicin), the differential viability (reversal) was -2.24% (inactive). Moreover, the inhibition in assay [7] is -1.95% (inactive); in assay [8], -0.95% (inactive).

Turning to `COC(=O)c1c(-c2ccc(F)cc2)noc1N`, the viability in assay [1] was 94%; in assay [3], 94% (inactive); in assay [4], 89.4% (inactive); in assay [5], 93.3% (inactive); in assay [6] (setting [9]) it was 89.5%; in assay [6] (setting [10]), 93.3%. Also, the Her2 level in assay [2] was 97.5% (inactive). Besides, the differential viability (reversal) in assay [6] (H69AR cells + 2 uM doxorubicin) is 3.79% (inactive). Besides, the inhibition in assay [7] was -2.97% (inactive); in assay [8] it was 1.33% (inactive).

As to `COCC(=O)N(Cc1nc2ccccc2c(=O)[nH]1)Cc1cccs1`, the viability was 103% in assay [1]; 103% (inactive) in assay [3]; 93.3% (inactive) in assay [4]; 98.8% (inactive) in assay [5]; 101% in assay [6] (setting [9]); 98.8% in assay [6] (setting [10]). The Her2 level in assay [2] is 100% (inactive). The differential viability (reversal) in assay [6] (H69AR cells + 2 uM doxorubicin) is -2.5% (inactive). The inhibition in assay [7] is -3.07% (inactive); in assay [8], -0.65% (inactive).

Consider `Cn1c(Cc2csc(N)n2)nnc1SCC(=O)NCc1ccccc1`, for which the viability in assay [1] is 93%; in assay [3], 93% (inactive); in assay [4], 114% (inactive); in assay [5], 100% (inactive); in assay [6] (setting [9]), 111%; in assay [6] (setting [10]), 100%. The Her2 level in assay [2] is 99.5% (inactive). For the same compound, the differential viability (reversal) in assay [6] (H69AR cells + 2 uM doxorubicin) is -11.2% (inactive). For the same compound, the inhibition in assay [7] was 0.39% (inactive); in assay [8] it was -4.52% (inactive).

In general, viability refers to a read-out of living cells in per cent, often relative to untreated cells. Usually inhibition stands for the change of the read-out against control, counted positive when it falls.
